From ChEMBL document CHEMBL4825676, “Design and biological evaluation of cinnamic and phenylpropionic amide derivatives as novel dual inhibitors of HIV-1 protease and reverse transcriptase” (Eur J Med Chem, 2021)

Experiments:
[1] = test system: Human immunodeficiency virus 1; experiment: Antiviral activity against HIV1 NL4-3 Env-deficient VSV-G pseudotyped virus infected in human SUP-T1 cells assessed as inhibition of late stage viral production when host cells were infected with compound pretreated viral particles at 10 uM measured after 48 hrs by luciferase assay relative to control; type: functional; details: Human immunodeficiency virus 1, NL4-3, SUP-T1
How it was run: (§1)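 Late-stage assay: VSV-G pseudotyped HIV-1 was made by co-transfecting 293T cells with pNL4-3-E⁻R⁻ (or DRV-resistant variants) plus pHCMV-G. Inhibitors in DMSO were added to the medium 5 h post-transfection. After 48 h at 37 °C, supernatant virus infected SupT1 cells for 48 h, and luciferase was read in the newly infected cells. Quintuplicate; inhibition at one fixed concentration and EC50.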

[2] = test system: Human immunodeficiency virus 1; experiment: Antiviral activity against HIV1 NL4-3 VSV-G pseudotyped virus infected in human SUP-T1 cells assessed as inhibition of early stage viral production at 10 uM measured after 48 hrs by luciferase assay relative to control; type: functional; details: Human immunodeficiency virus 1, NL4-3, SUP-T1
How it was run: (§2)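 Early-stage assay: SupT1 cells (1 × 10⁵/mL) were infected with VSV-G-pseudotyped HIV-1(NL4-3), and compounds were added afterward, with final DMSO held at 1% (v/v). After 48 h the cells were lysed and firefly luciferase activity was measured. Quintuplicate; inhibition at one fixed concentration and EC50.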

[3] = molecular target: Human immunodeficiency virus type 1 protease (Human immunodeficiency virus 1, UniProt Q72874); experiment: Inhibition of wild type HIV1 protease expressed in Escherichia coli using Arg-Glu (EDANS)-Ser-Gln-Asn-Tyr-Pro-Ile-Val-Gln-Lys(DABCYL)-Arg as substrate preincubated for 20 to 30 mins followed by substrate addition and measured for 10 mins by FRET assay
How it was run: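 Recombinant HIV-1 PR was expressed in E. coli and purified. It was mixed with inhibitor (DMSO stock) for 20–30 min at room temperature before addition of the EDANS/DABCYL-labelled peptide. Buffer: 0.1 M sodium acetate, 1 M NaCl, 1 mM EDTA, 1 mM DTT, 2% DMSO, 1 mg/mL BSA, pH 4.7. Triplicate; mean of three independent experiments.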

[4] = molecular target: Human immunodeficiency virus type 1 reverse transcriptase (Human immunodeficiency virus 1, UniProt Q72547); experiment: Inhibition of wild type HIV-1 NL4-3 reverse transcriptase using random mRNA as template and GADPH as primer measured at 42 degreeC for 5 mins, 95 degreeC for 10sec and 60 degreeC for 60 sec by qRT-PCR analysis
[5] = test system: Human immunodeficiency virus 1; experiment: Antiviral activity against HIV1 NL4-3 VSV-G pseudotyped virus infected in human SUP-T1 cells assessed as inhibition of early stage viral production measured after 48 hrs by luciferase assay; type: functional, organism-based; details: Human immunodeficiency virus 1, NL4-3, SUP-T1, 48 h; how it was run: as §2
[6] = test system: Human immunodeficiency virus 1; experiment: Antiviral activity against HIV1 NL4-3 Env-deficient VSV-G pseudotyped virus infected in human SUP-T1 cells assessed as inhibition of late stage viral production when host cells were infected with compound pretreated viral particles measured after 48 hrs by luciferase assay; type: functional, organism-based; details: Human immunodeficiency virus 1, NL4-3, SUP-T1; how it was run: as §1
[7] = Ratio of antiviral activity against HIV1 NL4-3 Env-deficient VSV-G pseudotyped virus infected in human SUP-T1 cells assessed as inhibition of late stage viral production when host cells were infected with compound pretreated viral particles to antiviral activity against HIV1 NL4-3 VSV-G pseudotyped virus infected in human SUP-T1 cells assessed as inhibition of early stage viral production; type: functional, Human immunodeficiency virus 1
How it was run: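 Ratio taken from single-round VSV-G pseudotyped HIV-1(NL4-3) luciferase assays in SupT1 cells (quintuplicate). It is late-stage inhibition (compound given to producer 293T cells after transfection) divided by early-stage inhibition (compound added after SupT1 infection), or the reverse.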

| SMILES | IC50 [3] | IC50 [4] | also measured |
| --- | --- | --- | --- |
| CC(C)CN(C[C@@H](O)[C@H](Cc1ccccc1)NC(=O)O[C@H]1CO[C@H]2OCC[C@H]21)S(=O)(=O)c1ccc(N)cc1 | – | – | inhibition at 10 µM [1]: 99%; inhibition at 10 µM [2]: 2% |
| COc1ccc(S(=O)(=O)N(CC(C)C)C[C@@H](O)[C@H](Cc2ccccc2)NC(=O)/C=C/c2ccc(O)c(OC)c2)cc1 | 2.93 nM | 146 nM | – |
| COc1cc(CCC(=O)N[C@@H](Cc2ccccc2)[C@H](O)CN(CC(C)C)S(=O)(=O)c2ccc(N)cc2)ccc1O | 0.58 nM | 31.5 nM | – |
| COc1cc(CCC(=O)N[C@@H](Cc2ccccc2)[C@H](O)CN(CC(C)C)S(=O)(=O)c2ccc(N)cc2)c(OC)cc1O | 68.9 nM | 113 nM | – |
| CCCN(C[C@@H](O)[C@H](Cc1ccccc1)NC(=O)CCc1cc(OC)c(O)cc1OC)S(=O)(=O)c1ccc(OC)cc1 | 86.4 nM | 6.5 nM | – |
| COc1ccc(S(=O)(=O)N(C[C@@H](O)[C@H](Cc2ccccc2)NC(=O)/C=C/c2ccc(O)c(OC)c2)C2CC2)cc1 | 97.6 nM | 43.5 nM | – |
| COc1cc(/C=C/C(=O)N[C@@H](Cc2ccccc2)[C@H](O)CN(CC(C)C)S(=O)(=O)c2ccc(SC)cc2)ccc1O | 15.8 nM | 99.5 nM | – |
| COc1ccc(S(=O)(=O)N(CC(C)C)C[C@@H](O)[C@H](Cc2ccccc2)NC(=O)/C=C/c2ccc(O)c(O)c2)cn1 | 2.86 nM | 35.5 nM | – |
| COc1ccc(S(=O)(=O)N(C[C@@H](O)[C@H](Cc2ccccc2)NC(=O)CCc2cc(OC)c(O)cc2OC)C2CC2)cc1 | 161 nM | 9 nM | – |
| COc1cc(/C=C/C(=O)N[C@@H](Cc2ccccc2)[C@H](O)CN(CC(C)C)S(=O)(=O)c2ccc(N)cc2)ccc1O | 3.09 nM | 43.5 nM | – |
| COc1ccc(S(=O)(=O)N(C[C@@H](O)[C@H](Cc2ccccc2)NC(=O)CCc2cc(OC)c(O)cc2OC)C(C)C)cc1 | 70.1 nM | 299 nM | – |
| CC(C)CN(C[C@@H](O)[C@H](Cc1ccccc1)NC(=O)/C=C/c1ccc(O)c(O)c1)S(=O)(=O)c1ccc(N)cc1 | 0.2 nM | 7.5 nM | – |
| COc1ccc(S(=O)(=O)N(CC(C)C)C[C@@H](O)[C@H](Cc2ccccc2)NC(=O)/C=C/c2cc(OC)c(O)c(OC)c2)cn1 | 69.5 nM | 11.5 nM | – |
| COc1ccc(S(=O)(=O)N(CC(C)C)C[C@@H](O)[C@H](Cc2ccccc2)NC(=O)CCc2ccc(O)c(OC)c2)cn1 | 0.16 nM | 241 nM | – |
| COc1ccc(S(=O)(=O)N(C[C@@H](O)[C@H](Cc2ccccc2)NC(=O)CCc2ccc(O)c(O)c2)C2CC2)cc1 | 4.04 nM | 45.5 nM | – |
| COc1ccc(S(=O)(=O)N(C[C@@H](O)[C@H](Cc2ccccc2)NC(=O)/C=C/c2ccc(O)c(OC)c2)C(C)C)cc1 | 98.8 nM | 87.5 nM | – |
| COc1ccc(S(=O)(=O)N(C[C@@H](O)[C@H](Cc2ccccc2)NC(=O)CCc2ccc(O)c(O)c2)C(C)C)cc1 | 1.47 nM | 20.5 nM | – |
| COc1ccc(S(=O)(=O)N(C[C@@H](O)[C@H](Cc2ccccc2)NC(=O)/C=C/c2cc(OC)c(O)c(OC)c2)C(C)C)cc1 | 527 nM | 199 nM | – |
| COc1ccc(S(=O)(=O)N(C[C@@H](O)[C@H](Cc2ccccc2)NC(=O)/C=C/c2ccc(O)c(O)c2)C(C)C)cc1 | 54 nM | 53.5 nM | – |
| CCCN(C[C@@H](O)[C@H](Cc1ccccc1)NC(=O)CCc1ccc(O)c(O)c1)S(=O)(=O)c1ccc(OC)cc1 | 0.54 nM | 7.5 nM | – |
| COc1cc(CCC(=O)N[C@@H](Cc2ccccc2)[C@H](O)CN(CC(C)C)S(=O)(=O)c2ccc(SC)cc2)c(OC)cc1O | 89.8 nM | 60.7 nM | – |
| COc1ccc(S(=O)(=O)N(CC(C)C)C[C@@H](O)[C@H](Cc2ccccc2)NC(=O)CCc2cc(OC)c(O)cc2OC)cc1 | 104 nM | 73 nM | – |

| SMILES | IC50 [3] | IC50 [4] | also measured |
| --- | --- | --- | --- |
| COc1cc(CCC(=O)N[C@@H](Cc2ccccc2)[C@H](O)CN(CC(C)C)S(=O)(=O)c2ccc(SC)cc2)ccc1O | 7.73 nM | 3.5 nM | – |
| COc1cc(/C=C/C(=O)N[C@@H](Cc2ccccc2)[C@H](O)CN(CC(C)C)S(=O)(=O)c2ccc(SC)cc2)cc(OC)c1O | 65.1 nM | 51.5 nM | – |
| COc1ccc(S(=O)(=O)N(C[C@@H](O)[C@H](Cc2ccccc2)NC(=O)CCc2ccc(O)c(OC)c2)C2CC2)cc1 | 32.5 nM | 285 nM | – |
| COc1ccc(S(=O)(=O)N(CC(C)C)C[C@@H](O)[C@H](Cc2ccccc2)NC(=O)CCc2ccc(O)c(O)c2)cn1 | 0.081 nM | 2.5 nM | – |
| CSc1ccc(S(=O)(=O)N(CC(C)C)C[C@@H](O)[C@H](Cc2ccccc2)NC(=O)/C=C/c2ccc(O)c(O)c2)cc1 | 16.2 nM | 21.5 nM | – |
| COc1ccc(S(=O)(=O)N(CC(C)C)C[C@@H](O)[C@H](Cc2ccccc2)NC(=O)/C=C/c2cc(OC)c(O)c(OC)c2)cc1 | 13.1 nM | 125 nM | – |
| COc1ccc(S(=O)(=O)N(CC(C)C)C[C@@H](O)[C@H](Cc2ccccc2)NC(=O)/C=C/c2ccc(O)c(O)c2)cc1 | 0.16 nM | 40.8 nM | – |
| CCCN(C[C@@H](O)[C@H](Cc1ccccc1)NC(=O)CCc1ccc(O)c(OC)c1)S(=O)(=O)c1ccc(OC)cc1 | 1.7 nM | 234 nM | – |
| COc1ccc(S(=O)(=O)N(C[C@@H](O)[C@H](Cc2ccccc2)NC(=O)CCc2ccc(O)c(OC)c2)C(C)C)cc1 | 9.56 nM | 40.5 nM | – |
| CSc1ccc(S(=O)(=O)N(CC(C)C)C[C@@H](O)[C@H](Cc2ccccc2)NC(=O)CCc2ccc(O)c(O)c2)cc1 | 2.02 nM | 0.43 nM | inhibition at 10 µM [1]: 97%; inhibition at 10 µM [2]: 68%; EC50 [5]: 8.32 µM; EC50 [6]: 2.31 µM; Ratio [7]: 1.43 |
| COc1ccc(S(=O)(=O)N(CC(C)C)C[C@@H](O)[C@H](Cc2ccccc2)NC(=O)CCc2cc(OC)c(O)cc2OC)cn1 | 42.2 nM | 2.97 nM | – |
| COc1ccc(S(=O)(=O)N(C[C@@H](O)[C@H](Cc2ccccc2)NC(=O)/C=C/c2ccc(O)c(O)c2)C2CC2)cc1 | 19.5 nM | 31.5 nM | – |
| COc1ccc(S(=O)(=O)N(CC(C)C)C[C@@H](O)[C@H](Cc2ccccc2)NC(=O)/C=C/c2ccc(O)c(OC)c2)cn1 | 2.42 nM | 124 nM | – |
| CC(C)CN(C[C@@H](O)[C@H](Cc1ccccc1)NC(=O)CCc1ccc(O)c(O)c1)S(=O)(=O)c1ccc(N)cc1 | 0.56 nM | 9.5 nM | – |
| COc1cc(/C=C/C(=O)N[C@@H](Cc2ccccc2)[C@H](O)CN(CC(C)C)S(=O)(=O)c2ccc(N)cc2)cc(OC)c1O | 144 nM | 1.5 nM | inhibition at 10 µM [1]: 30%; inhibition at 10 µM [2]: 14%; EC50 [5]: 68 µM; EC50 [6]: 37.4 µM; Ratio [7]: 2.14 |
| COc1ccc(S(=O)(=O)N(C[C@@H](O)[C@H](Cc2ccccc2)NC(=O)/C=C/c2cc(OC)c(O)c(OC)c2)C2CC2)cc1 | 294 nM | 33.5 nM | – |
| CCCN(C[C@@H](O)[C@H](Cc1ccccc1)NC(=O)/C=C/c1cc(OC)c(O)c(OC)c1)S(=O)(=O)c1ccc(OC)cc1 | 36.7 nM | 90.5 nM | – |
| COc1ccc(S(=O)(=O)N(CC(C)C)C[C@@H](O)[C@H](Cc2ccccc2)NC(=O)CCc2ccc(O)c(OC)c2)cc1 | 1.1 nM | 206 nM | – |
| CCCN(C[C@@H](O)[C@H](Cc1ccccc1)NC(=O)/C=C/c1ccc(O)c(OC)c1)S(=O)(=O)c1ccc(OC)cc1 | 24.1 nM | 106 nM | – |
| COc1ccc(S(=O)(=O)N(CC(C)C)C[C@@H](O)[C@H](Cc2ccccc2)NC(=O)CCc2ccc(O)c(O)c2)cc1 | 0.39 nM | 3.5 nM | – |
| CCCN(C[C@@H](O)[C@H](Cc1ccccc1)NC(=O)/C=C/c1ccc(O)c(O)c1)S(=O)(=O)c1ccc(OC)cc1 | 2.55 nM | 53.5 nM | – |
| O=C1Nc2ccc(Cl)cc2[C@@](C#CC2CC2)(C(F)(F)F)O1 [EFAVIRENZ] | – | – | inhibition at 10 µM [1]: 15%; inhibition at 10 µM [2]: 85% |
